Source: PubChem (several laboratories)
Rows were chosen to be rich in hits. Some 2.6% of all compounds tested hit in one or more screens of this group.
SENP6 block: SENP6 protease inhibition; Recombinant SENP6 catalytic domain, aminoluciferin luminescence; inhibition, % at 10 µM; actives 1.8% (n = 330,000); AID 2599;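 active = inhibition above about 50% at the single tested dose, limit read from the data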;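 also: plate controls were DMSO wells with enzyme for no effect and DMSO wells lacking enzyme for full effect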
Target sequence (Q9GZR1 628-1112 limits assumed): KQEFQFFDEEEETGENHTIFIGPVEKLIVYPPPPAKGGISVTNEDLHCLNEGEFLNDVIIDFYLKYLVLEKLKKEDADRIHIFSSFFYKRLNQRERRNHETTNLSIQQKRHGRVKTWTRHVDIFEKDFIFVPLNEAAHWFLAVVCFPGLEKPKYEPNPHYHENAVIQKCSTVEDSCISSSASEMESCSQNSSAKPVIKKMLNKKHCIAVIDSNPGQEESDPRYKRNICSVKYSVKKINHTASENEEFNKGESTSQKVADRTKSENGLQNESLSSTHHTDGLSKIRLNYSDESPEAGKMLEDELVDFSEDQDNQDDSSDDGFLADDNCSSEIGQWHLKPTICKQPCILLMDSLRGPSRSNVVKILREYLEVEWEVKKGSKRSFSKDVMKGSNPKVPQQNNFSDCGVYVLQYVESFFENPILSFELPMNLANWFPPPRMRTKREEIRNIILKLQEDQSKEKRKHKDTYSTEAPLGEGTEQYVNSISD
SENP8 block-1: inhibitors of human SENP8 protease; Q96LD8; purified SENP8, Z-RLRGG-aminoluciferin cleavage, luminescence; actives 1.2% (n = 330,000); inhibition, % at 10 µM; in the data active = inhibition above about 50%
SENP7 inh: inhibitors of human SENP7 protease; Q9BQF6; AID 434973; actives 1.5% (n = 330,000); inhibition, % at 5 µM; recombinant SENP7, Z-RLRGG-aminoluciferin luminescence, 40 min;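 active = inhibition above about 50% at the single test dose, limit read from the data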;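 also: plate controls were DMSO with enzyme for no effect and no enzyme buffer wells for full effect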
SENP1 inh: SENP1 (human) catalytic domain inhibition. recombinant SENP1 catalytic domain, CyPet-SUMO1-YPet FRET cleavage. Q9P0U3. actives 0.21% (n = 360,000). inhibition, % at 10 µM;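 active = inhibition at least 30% at 10 µM, raw YFP signal under a set limit, fluorescence ratio 0.5 to 1.5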;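 also: 0% = enzyme with DMSO and 100% = no enzyme wells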
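Material – human SENP1 catalytic domain · Input – SENP1 enzyme, 20 pM final · Compound dosing – single concentration of 10 µM compound, 0.5% DMSO final · Timing – enzyme reaction for 50 min at room temperature, dark · Measured by – FRET fluorescence in CFP and YFP emission channels · Control set – no-enzyme wells low, DMSO-plus-enzyme wells high control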
SENP8 block-2: SENP8 (human) protease inhibition; Q96LD8; actives 0.64% (n = 360,000); inhibition, % at 20 µM; AID 602440; recombinant SENP8, Nedd8 substrate fluorescence; in the data active = inhibition mostly above about 40%, no sharp cut-off; inactive = mostly below about 27%
Platelet DG rel: modulates dense granule release in human platelets; human platelet-rich plasma, SFLLRN dense granule ATP release, luminescence; inhibition, %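 (compounds screened at 7.5 µM in platelet-rich plasma)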; actives 0.22% (n = 300,000);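 active = mean replicate score, as percent of positive control, at or above 50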
SENP8 confirm: confirmation of human SENP8 protease inhibitors. actives 40% (n = 6,200). shares compounds with SENP7 inh. AID 488912. inhibition, % at 12.5 µM. Recombinant SENP8, Z-RLRGG-aminoluciferin luminescence, 60 min;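 active = mean inhibition across replicates above about 50%, limit read from the data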
SENP6 conf: human SENP6 inhibition, confirmed. inhibition, % at 12.5 µM. recombinant SENP6, Z-RLRGG-aminoluciferin luminescence. shares compounds with SENP7 inh. actives 58% (n = 6,200)
SENP7 confirm: human SENP7 inhibition, confirmed | shares compounds with SENP7 inh | AID 488917 | inhibition, % at 12.5 µM | recombinant SENP7, Z-RLRGG-aminoluciferin luminescence, 40 min | actives 69% (n = 6,200)
Casp3 SENP sel: selectivity test for SENP inhibitors: human caspase-3 inhibition | inhibition, % at 12.5 µM | purified caspase-3, Z-DEVD-aminoluciferin luminescence, 60 min | shares compounds with SENP7 inh | actives 60% (n = 6,200) | AID 488918;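 active = mean inhibition above about 50%, limit read from the data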;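 also: plate controls were enzyme with DMSO for no effect and wells without caspase-3 for full effect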
Luc interf: luminescence interference (SENP counter-screen) | shares compounds with SENP7 inh | Pre-incubated SENP8/Z-RLRGG-aminoluciferin, luciferase luminescence interference | inhibition, % at 12.5 µM | actives 39% (n = 6,200) | AID 488919;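 active = mean inhibition above about 50% when retested at one dose, limit read from the data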;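 also: plate controls were DMSO wells with completed reaction for no effect and substrate without enzyme for full effect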
Active calls of the source: *.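 The calls were made as follows, unless noted: active = mean inhibition above about 50% in the one-dose retest (limit read from the data); inactive = the rest.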

O=C(O)c1cccc(N/N=C/c2cccc3ccccc23)c1 was read as SENP6 block 97*, SENP8 block-1 95*, SENP7 inh 55*, SENP1 inh -32, SENP8 block-2 -35, Platelet DG rel -21, SENP8 confirm 100*, SENP6 conf 100*, SENP7 confirm 103*, Casp3 SENP sel 94* and Luc interf 99*.
For COC(=O)c1ccc(-c2nc(-c3cccs3)no2)cc1 the results were SENP6 block 92*, SENP8 block-1 87*, SENP7 inh 98*, SENP1 inh 1, SENP8 block-2 5, SENP8 confirm 78*, SENP6 conf 88*, SENP7 confirm 89*, Casp3 SENP sel 88* and Luc interf 38.
Screening O=[N+]([O-])c1ccc(Oc2ccc(S(=O)(=O)Nc3ccccc3)cc2)cc1 returned SENP6 block 3, SENP8 block-1 5, SENP7 inh -4, SENP1 inh 2, SENP8 block-2 18 and Platelet DG rel -3.
`O=C(Nc1ccccn1)c1ccc(Cl)s1` gave SENP6 block 60*, SENP8 block-1 26, SENP7 inh 66*, SENP1 inh 2, SENP8 block-2 6, Platelet DG rel 6, SENP8 confirm 30, SENP6 conf 38, SENP7 confirm 78*, Casp3 SENP sel 74* and Luc interf 56*.
`CC(C)(C)c1ccc(C(=O)N/C(=C\c2cccc([N+](=O)[O-])c2)C(=O)Nc2cccc(C(=O)O)c2)cc1` gave SENP6 block -4, SENP8 block-1 1, SENP7 inh -2, SENP1 inh 1, SENP8 block-2 10 and Platelet DG rel -1.
For O=[N+]([O-])c1ccc(N=Nc2ccc(O)cc2O)cc1 the results were SENP6 block 97*, SENP8 block-1 96*, SENP7 inh 98*, SENP1 inh 3, SENP8 block-2 5, Platelet DG rel inconclusive, SENP8 confirm 100*, SENP6 conf 101*, SENP7 confirm 104*, Casp3 SENP sel 99* and Luc interf 99*.
`c1ccc2c(c1)COc1c3cc4c(cc3nn1-2)OCO4` gave SENP1 inh 3 and SENP8 block-2 10.
O=C(COC(=O)c1ccc(Br)o1)Nc1ncc([N+](=O)[O-])s1 was read as SENP6 block 74*, SENP8 block-1 65*, SENP7 inh 28, SENP1 inh -18, SENP8 block-2 18, SENP8 confirm 69*, SENP6 conf 66*, SENP7 confirm 86*, Casp3 SENP sel 78* and Luc interf 73*.
COc1ccc(N2CCN(C(=S)Nc3ccc(C)cc3C)CC2)cc1 was read as SENP6 block 5, SENP8 block-1 2, SENP7 inh 9, SENP1 inh -2, SENP8 block-2 23 and Platelet DG rel 1.
For CC(=O)Nc1cccc(C(=O)OCC(=O)c2ccccc2Cl)c1 the results were SENP6 block -3, SENP8 block-1 47, SENP7 inh 61*, SENP1 inh 2, SENP8 block-2 13, Platelet DG rel 7, SENP8 confirm 72*, SENP6 conf 39, SENP7 confirm 89*, Casp3 SENP sel 70* and Luc interf 74*.
For Cc1cc(C)c(S(=O)(=O)/N=C2/C=C(SCC(=O)O)C(=O)c3ccccc32)cc1C the results were SENP6 block 62*, SENP8 block-1 28, SENP7 inh 18, SENP1 inh 5, SENP8 block-2 54*, SENP8 confirm 15, SENP6 conf 36, SENP7 confirm 5, Casp3 SENP sel -1 and Luc interf -6.
Oc1ccc(Cl)cc1/C=C/c1ccc2cccc(O)c2n1 was read as SENP6 block 30, SENP8 block-1 -9, SENP7 inh -9, SENP1 inh 75, SENP8 block-2 -73 and Platelet DG rel 11.
`COc1ccc(NC(=O)c2ccc(Cn3cc(Cl)cn3)cc2)cc1` gave SENP6 block -8, SENP8 block-1 -4, SENP7 inh -2, SENP1 inh 0, SENP8 block-2 6 and Platelet DG rel -1.
Cc1ccc(N=Cc2c(O)c3ccccc3oc2=O)cc1F was read as SENP6 block -11, SENP8 block-1 35, SENP7 inh 70*, SENP1 inh -13, SENP8 block-2 -200, Platelet DG rel 5, SENP8 confirm 31, SENP6 conf 25, SENP7 confirm 33, Casp3 SENP sel 9 and Luc interf 18.
COc1ccc(-c2cn(Cc3ccc(C(N)=O)cc3)c(-c3ccncc3)n2)cc1 was read as SENP6 block 72*, SENP8 block-1 61*, SENP7 inh 68*, SENP1 inh 2, SENP8 block-2 -494, SENP8 confirm 71*, SENP6 conf 69*, SENP7 confirm 91*, Casp3 SENP sel 76* and Luc interf 54*.
Screening CCc1ccccc1NC(=O)Nc1cccn(Cc2ccccc2F)c1=O returned SENP6 block -29, SENP8 block-1 -12, SENP7 inh 0, SENP1 inh 1, SENP8 block-2 -398 and Platelet DG rel -3.
Cn1c(=O)c(C(=O)COC(=O)c2cc(-c3ccco3)nc3ccccc23)c(N)n(CC2CC2)c1=O was read as SENP6 block -32, SENP8 block-1 -1, SENP7 inh 3 and Platelet DG rel 0.
